These results are taken from the EternaBench riboswitch data.

The test system of the data set is MS2 coat protein. Put plainly: apparent Kd, MS2 coat protein; higher = weaker binding; RNA-MaP array; FMN 200 µM where present. Summed up:
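The apparent Kd is reported as the median of filtered per-cluster binding-curve fits. To get these curves, designs transcribed by stalled E. coli RNA polymerase on Illumina sequencing-chip clusters were titrated with SNAP-549-labelled MS2 coat protein from 0.7 or 1.5 nM, doubling to 3 µM. Titrations were run without and then with constant ligand in 100 mM Tris-HCl pH 7.5, 80 mM KCl, 4 mM MgCl2, BSA, DTT, yeast tRNA and Tween-20, and green signal was normalised to red-channel RNA signal and control-cluster median Fmax.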

[1] abbreviates: designed as: ON switch for flavin mononucleotide, no ligand.
[2] abbreviates: ligand present: flavin mononucleotide, designed as: ON switch for flavin mononucleotide.
Where [3] appears, read: designed as: OFF switch for flavin mononucleotide, no ligand.
The mark [4] stands for this setting: ligand present: flavin mononucleotide, designed as: OFF switch for flavin mononucleotide.

“AUUGAGUGGUCAGGAUAUGUACGGCCUACCGCACAUGAGGAUCACCCAUGUCGCCAAGGAGGACGACAGAAGGGACAACGAAUG”: the “apparent Kd” value under setting [1] amounted to 43.5 nM and the “apparent Kd” value under setting [2] was 8.83 nM.
On to “GUGGUGCGUAUACGUGGAUGUACAUGAGGAUCACCCAUGUAAGAGGAUAUGCGGAUACUAGCUCAGCAGAAGGCUUACAAAUGA”, for which the “apparent Kd” value reads like this: under setting [3], 23.1 nM; under setting [4], 92.1 nM.
As to “UAUUGAUAAUAUUUUCACAUGAGGAUCACCCAUGUCGCUCGACAGGAUAUAUUUUAUUUGUUUAAGUAGAAGGGUCGCAGAUUU”, the “apparent Kd” value under setting [1] came to 143 nM and the “apparent Kd” value under setting [2] stood at 109 nM.
In the case of “GUAUUUUAAGUAAGGAUAUGCCUCUGGAAACGGAGGUAGAAGGUACAUGAGGAUCACCCAUGUUUCUCUUUUGG”, the “apparent Kd” value under setting [3] was 16.3 nM and the “apparent Kd” value under setting [4] was determined as 20.6 nM.
“GCAGCUAAUAUUAUACAUGAGGAUCACCCAUGUUACAUGAGUAAGGAUAUUGAUGAUUAUAUAAACAAGAAGGUACGUAGCUGC”: the “apparent Kd” value reads like this: under setting [1], 15.7 nM; under setting [2], 7.49 nM.
“AUGUUUCAUGUAGGAUAUGCAUAGCGUUGCUAUGCAGAAGGACAUGAGGAUCACCCAUGUAUAUUAUCAUUACAUAUCAUACAU”: the “apparent Kd” value under setting [3] was 45.7 nM and the “apparent Kd” value under setting [4] was 546 nM.
With “UUCUUGGCAGGAUAUGCUCUCUUAGACAUGAGGAUCACCCAUGUGUUCAUUCUUUCUUUUGCAGAAGGGCCUUAAU”, the “apparent Kd” value reads like this: under setting [3], 56.5 nM; under setting [4], 69.9 nM.
On to “AAAAGACAUGAGGAUCACCCAUGUAAAAACAUAGGAGGAUAUGUUUGGAAACUAGACUGAACAGAAGGCCUUUGUC”, for which the “apparent Kd” value by setting is: under setting [1], 22.9 nM; under setting [2], 17 nM.
For “GGAAGACAUGAGGAUCACCCAUGUGGGAUUAUGGGAGGAUAUACAAAGACGAGAGUCAGAGUAGAAGGCCUAGGAU”, the “apparent Kd” value runs as follows: under setting [1], 84.3 nM; under setting [2], 33.9 nM.
Regarding “AUAAGCUCGUCAGGAUAUGCGACACUGUUUCGGCAGUGUGGUAUGAUCACAUGAGGAUCACCCAUGUAGAAGGGACGAGCUUAU”, the “apparent Kd” value came to 6.09 nM under setting [3] and 11.7 nM under setting [4].
The like results for “UGUGCUAUGUAGAAGGCAGAUCUGAUUCAGAUCUGAGGAUAUACAUGAGGAUCACCCAUGUUAUGCACCAGCACGAGAGUGCAC” were, in that order, 7.89 nM and 17.1 nM.
On to “GGAGCUCACAUUAACAUGAGGAUCACCCAUGUCUCUUGACAUGAGGAUAUGGAUCCUAAUUGGAUCCAGAAGGCAUGGAGCUCC”, for which the “apparent Kd” value is, setting by setting: under setting [1], 1650 nM; under setting [2], 108 nM.
Turning to “AUACCACGAGGAUAUCGUCUAUUCCACAUGAGGAUCACCCAUGUUAUCCAUGUUUCGUUUCGAGAAGGCGUGGGUU”, the “apparent Kd” value is 59.9 nM under setting [3] and 42.9 nM under setting [4].
For “ACAUGAUCAGGAUAUACAUGAGGAUCACCCAUGUUUAUCAAAAAAGGGCCUUCUACAUGUAGAAGGGAUCUUGU”, the “apparent Kd” value by setting is: under setting [3], 14.8 nM; under setting [4], 15.1 nM.
On to “CCGCUAAUAGGAUAUACAUGAGGAUCACCCAUGUCACUCUUCAUUGGUGUCUCUUCAAGUAGAAGGGUUGCUCA”, for which the “apparent Kd” value is, setting by setting: under setting [3], 28.5 nM; under setting [4], 28.1 nM.
Turning to “ACUGACAUGAGGAUCACCCAUGUCUUGAAUAGGUCAAAUUCACAGGAUAUGCACUUGGACAGGGUGCAGAAGGGUGAUGCAAUG”, the “apparent Kd” value by setting is: under setting [1], 57 nM; under setting [2], 12.2 nM.
For “AAAUUUUGUCAAGGAUAUGUAUAAAAGAUAAGAAAACAUGAGGAUCACCCAUGUAUAUGGUGGGAACAGAAGGUGAAUAAGUAA”, the “apparent Kd” value by setting is: under setting [3], 185 nM; under setting [4], 158 nM.
With “GUUCUUCCUGUGAGGAUAUCCAUGUGUCGGUUUGUGGAGAAGGUACAUGAGGAUCACCCAUGUCACCCGCGUUU”, the “apparent Kd” value runs as follows: under setting [3], 14.8 nM; under setting [4], 16.3 nM.
As for “UAUUAAACAUAGGAUAUCGAAUAAAUCAUUUAACGAGAAGGAUGAACAUGAGGAUCACCCAUGUGGUAUCAUGG”, the “apparent Kd” value amounted to 246 nM under setting [3] and 256 nM under setting [4].
For “UCGUGGUUAGGAUAUACAUGAGGAUCACCCAUGUGUGGCAGGGAGCGCCGACGGGCUUGUAGAAGGGAUGCGCA”, the “apparent Kd” value came out at 40.4 nM under setting [3] and 39.6 nM under setting [4].
Turning to “UAAUUUUGUCAAGGAUAUGUAAUAUAGAUUUGAAAACAUGAGGAUCACCCAUGUAUAUGGUGGGAACAGAAGGUGAAUGGAGAA”, the “apparent Kd” value by setting is: under setting [3], 252 nM; under setting [4], 242 nM.
“GUUUCGUGAGGAUAUGUGGCUUCGAUCGUGCGAACGAGGCUACAGAAGGCACAUGAGGAUCACCCAUGUUCCUC”: the “apparent Kd” value is, setting by setting: under setting [3], 37.4 nM; under setting [4], 481 nM.
Turning to “UAUAUAUAGUAAGGAUAUGUAUCUAUUUUAUAAACAGAAGGUACUGACAUGAGGAUCACCCAUGUUUUAGUGUGGGCAUGUAGA”, the “apparent Kd” value is, setting by setting: under setting [3], 92.2 nM; under setting [4], 114 nM.
With “UUGGACGUCGUAGGAUAUGUAGGAUAUUCCUACAUGAGGAUCACCCAUGUUGACAUGGAAGAAGGACAGAAGGGCGAUGUCCAU”, the “apparent Kd” value under setting [1] is 352 nM and the “apparent Kd” value under setting [2] came out at 5.27 nM.
With “AUUUAUGGCCAGAAGGACAUGAGGAUCACCCAUGUAGGAUAUGGACGAUUUUACUCGGCGGUUUGUUUAGGAAGCACCGGCGGU”, the “apparent Kd” value came out at 8 nM under setting [1] and 6.32 nM under setting [2].
Consider “UUACCUCAUAUGGUUACAUGAGGAUCACCCAUGUGAAUAGCACAGGAUAUCACGAGGGCCACGUGUGAGAAGGGUGAUGUGAGG”, for which the “apparent Kd” value runs as follows: under setting [1], 438 nM; under setting [2], 167 nM.
Regarding “AGGUACUAGGGAGGAUAUGGGAAGAUACAUGAGGAUCACCCAUGUUUAAGAAUGCCGAGAGGCAACUAGAAGGCCCUAGUACCU”, the “apparent Kd” value worked out at 454 nM under setting [1] and 19.8 nM under setting [2].
For “AUGGUUCGAUUAGGAUAUUAUAGAUUGAAUAGUAUGAUUUACAUGAGGAUCACCCAUGUUACAUAUAAGAAGGAAUCGAAUCAU”, the “apparent Kd” value reads like this: under setting [3], 20.1 nM; under setting [4], 11.6 nM.
As for “UUAAUUAAUUAGAAGGCAUGUCAUAAGACAUGAGGAUCACCCAUGUAGUUAAGGCGAAAGCCGCAUGAGGAUAUAUAAAUAUAU”, the “apparent Kd” value runs as follows: under setting [1], 552 nM; under setting [2], 319 nM.
Take “GGGUACAUCGGAGGAUAUCAUGUAAAUACAUGAGGAUCACCCAUGUCGAUGGAGACAUCGGAGAUUGAGAAGGCCGAUGUACCU”: the “apparent Kd” value reads like this: under setting [1], 152 nM; under setting [2], 8.75 nM.
“UUUUAACAUGAGGAUCACCCAUGUGAGGAUAUCGUUUUUUUUAUUAAUAUUAAUAAAACGAGAAGGCACAUUUU”: the “apparent Kd” value is 149 nM under setting [3] and 149 nM under setting [4].
Turning to “GUGGUCAGACAUGAGGAUCACCCAUGUGGAAUAAAUAACAGACAGGAUAUCUAAUAUAGGAUAUAGGAGAAGGGUCGAUUGGUG”, the “apparent Kd” value under setting [1] was 89 nM and the “apparent Kd” value under setting [2] was 85.3 nM.
Consider “GCACGUAGACAGAAGGCGACAUGAGGAUCACCCAUGUUGGCUCGGGUAUGACCAAUCCGCAUGAUCGAGGAUAUGUCCGCGGGC”, for which the “apparent Kd” value reads like this: under setting [3], 265 nM; under setting [4], 19.2 nM.
As to “GGUACUCAAAGAGUACCAAUACGAACAUGAGGAUCACCCAUGUAGGAUAUGCUACUCAAAGAGUAGCAGAAGGACAUGUGCUUU”, the “apparent Kd” value turned out to be 38.8 nM under setting [3] and 252 nM under setting [4].
For the sequence “GGUUGACAAAGUCAACCAAUUCGAACAUGAGGAUCACCCAUGUAGGAUAUGCUACUCAAAGAGUAGCAGAAGGACAUGUGCCUU”, the “apparent Kd” value runs as follows: under setting [3], 34.3 nM; under setting [4], 188 nM.
With “CUUUAAGUCGAGAAGGACAUGAGGAUCACCCAUGUAGGAUAUCGAUUAGCUUACAACCCGAGCCGCAUUGGUAUGACUGGUGGG”, the “apparent Kd” value came to 12.9 nM under setting [1] and 6.23 nM under setting [2].
For the sequence “GGAUCCAACACAGGAUAUGCUGGACUUUGUCCAGCAGAAGGGUGAAGAACAUGAGGAUCACCCAUGUGGAUCCAUAUAUUUUAU”, the “apparent Kd” value runs as follows: under setting [1], 262 nM; under setting [2], 16.5 nM.
For “AAUAGUGGCGUAGGAUAUCUGCGUACAUGAGGAUCACCCAUGUCUCCCAACUGCUGAGCUGGGACAGAGAAGGGCGACCGCAUA”, the “apparent Kd” value by setting is: under setting [1], 225 nM; under setting [2], 85.4 nM.
On to “CUCUUGGCAGGAUAUGCUCUCUUAGACAUGAGGAUCACCCAUGUGCUCAUUCCUUCUUUUGCAGAAGGGCCUUAAC”, for which the “apparent Kd” value runs as follows: under setting [3], 71.4 nM; under setting [4], 52.3 nM.
In the case of “AGUGUGUUAGGAUAUCGCAUAUGCUGGAGGAGGUGGAGUUACGAGAAGGAACAUGAGGAUCACCCAUGUAGGAC”, the “apparent Kd” value came out at 28.2 nM under setting [3] and 26.5 nM under setting [4].
Consider “UUAAUUAAUUAAUUAUACAUGAGGAUCACCCAUGUAAGUGAUCAGGAUAUCAGCUCGAAUAGAGCUGAGAAGGGAUACAUGUAA”, for which the “apparent Kd” value is, setting by setting: under setting [1], 199 nM; under setting [2], 111 nM.
Consider “CUUUCGUGAGGAUAUGAGGCUUCGAUCGUGAGAUCGAGGCUACAGAAGGCACAUGAGGAUCACCCAUGUUCCUC”, for which the “apparent Kd” value runs as follows: under setting [3], 30.9 nM; under setting [4], 392 nM.
With “GUGCUACAGCUGCGCACGAGACAUGAGGAUCACCCAUGUGACAGAAGGGACUUGUUAAAGGUAGGUCAGGAUAUGUCUUAAAAG”, the “apparent Kd” value was 148 nM under setting [1] and 44.2 nM under setting [2].
As to “AAAAAACAUGAGGAUCACCCAUGUGAGGAUAUCGUGCAGAAAAAAAAAAAAAACUGCACGAGAAGGCACAUGAA”, the “apparent Kd” value under setting [3] was found to be 237 nM and the “apparent Kd” value under setting [4] was found to be 460 nM.
In the case of “UGGGCCUCGUGAGGAUAUACAUGAGGAUCACCCAUGUAAUAAAGUGAACGGAGGAAACUCCGAAUGUAGAAGGCACGAGGCUCA”, the “apparent Kd” value under setting [3] was 19.5 nM and the “apparent Kd” value under setting [4] was 147 nM.
As for “UGAGCCUCGUGAGGAUAUACAUGAGGAUCACCCAUGUAAUAAAUCCAACGGAGGAAACUCCGAAUGUAGAAGGCACGAGGCUCA”, the “apparent Kd” value came out at 18.1 nM under setting [3] and 64.3 nM under setting [4].
“AUAUGACAUGAGGAUCACCCAUGUGAGGAUAUAUGCGCAGGUCCAGGGACGGCUGUGCAUAGAAGGUGCUUGGG”: the “apparent Kd” value was determined as 307 nM under setting [3] and 268 nM under setting [4].
For “GCCGCCCGAUCUGGCUUUUGGGCUAGAAGGGCAUAUGUGGUUCAGGACAUGAGGAUCACCCAUGUGCAGGAUAUAGCCCACCGC”, the “apparent Kd” value by setting is: under setting [3], 25.1 nM; under setting [4], 53 nM.

Broadly, the apparent Kd is the concentration giving half-maximal binding under the conditions of the assay.
